The source of these data is ChEMBL document CHEMBL4725444, “Brain Permeable Tafamidis Amide Analogs for Stabilizing TTR and Reducing APP Cleavage” (ACS Med Chem Lett, 2020).

Structures are written as SMILES. Calls of active or inactive are those of the source. No cut-off for these calls is given here.

Data set [1] deals with N2a695. In words: Increase in APP fragmentation in mouse N2a695 cells at 10 uM incubated for 6 hrs by Western blot analysis. The data set is classed as functional, cell-based. The gist of the method:
(§1)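 N2a695 cells (4.0 × 10^5–4.5 × 10^5 cells/mL, 90–95% confluent) treated with 10 μM final compound for 6 h at 37 °C, 5% CO2. Lysates run on SDS-PAGE; membrane fixed with 0.25% glutaraldehyde in PBS, blocked in milk PBST, probed with RU369 (APP C-terminus antibody), HRP secondary, ECL detection; APP-CTF bands quantified versus DMSO control.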

In data set [2] the test system is N2a695. In words: Increase in APP-CTF fragmentation in mouse N2a695 cells at 10 uM incubated for 6 hrs by Western blot analysis. The data set is classed as functional, cell-based. The gist of the method: as §1
In general terms: Immunoblotting shows a protein as a band on a membrane.

Data set [3] in a line: Inhibition of gamma secretase in mouse N2a695 cells using Sb4 substrate incubated for 3 hrs by ELISA. The following applies: N2a695, 3 h. For orientation: ELISA stands for enzyme-linked immunosorbent assay.
Data set [4] has as its system N2a695. In words: Effect on TTR-induced amyloid beta aggregation inhibition in mouse N2a695 cells measured for 4 hrs by fluorescence correlation spectroscopic analysis. In kind it is functional, cell-based.
The subject of data set [5] is N2a695. In words: Inhibition of amyloid beta aggregation in mouse N2a695 cells measured for 4 hrs by fluorescence correlation spectroscopic analysis. The data set is classed as cell-based.
Data set [6] can be described thus: Plasma concentration in 5XFAD mouse at 50 mg/kg, po measured after 15 days by LC-MS/MS analysis. In kind it is ADME, organism-based. Conditions: time 15 day. The method, boiled down: (§2)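 Dosed via drinking water for 15 days (50 mg/kg) in 3-month-old 5xFAD mice, n = 3. Blood and brain tissue collected on day 15; parent amide and its hydrolysis product tafamidis quantified in plasma and brain extracts by LC-MS/MS.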

Data set [7] is described as follows: Brain concentration in 5XFAD mouse at 50 mg/kg, po measured after 15 days by LC-MS/MS analysis. In kind it is ADME, organism-based. The following applies: time 15 day, read-out: Ct. The method, boiled down:
as §2

Data set [8] addresses Transthyretin (Homo sapiens) (UniProt P02766). In words: Stabilization of recombinant dual FLAG-tagged wild type TTR (unknown origin) in plasma blood at < 30 uM incubated for 48 hrs by ion exchange chromatographic method. In kind it is cell-free. The following applies: dose microM <30, time 48.0 hrs.
Data set [9] concerns N2a695. In words: Inhibition of amyloid beta 40 production in mouse N2a695 cells at 10 uM incubated for 6 hrs by ELISA relative to control. In kind it is cell-based. The method, boiled down:
(§3)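 Human APP695-expressing N2a695 cells (4.0 × 10^5–4.5 × 10^5 cells/mL, 90–95% confluent) given 10 μM final compound for 6 h at 37 °C, 5% CO2. Media assayed by human Aβ40/Aβ42 sandwich ELISA (Aβ40 media diluted 5–10×, Aβ42 undiluted); levels compared with DMSO vehicle. At least two experiments in duplicate or triplicate.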

Data set [10] relates to N2a695. In words: Inhibition of amyloid beta 42 production in mouse N2a695 cells at 10 uM incubated for 6 hrs by ELISA relative to control. In kind it is cell-based. The method, boiled down: as §3
Data set [11] can be described thus: Cytotoxicity against mouse N2a695 cells assessed as reduction in cell viability at 10 uM incubated for 24 hrs by MTT assay. In kind it is cell-based. The following applies: n2a695, 24 h. The method, boiled down:
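N2a cells exposed to 10 μM compound for 24 h; viable cell number determined by MTT assay.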

A short description of data set [12]: Metabolic stability in mouse liver microsomes assessed as parent compound remaining after 0.5 hrs by LC-MS/MS analysis relative to control. The data set is classed as ADME, Microsome. The following applies: read-out: Stabilty. The method, boiled down:
(§4)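 Compound at 1 or 10 μM incubated with mouse or human liver microsomes at 25 °C for 30 and 60 min; remaining parent quantified by LC-MS/MS.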
For orientation: Microsomes from liver hold many membrane-bound enzymes, among them those of drug oxidation.

Data set [13] is described as follows: Metabolic stability in CD1 mouse liver microsomes assessed as parent compound remaining at 10 uM measured after 0.5 hrs by LC-MS/MS analysis relative to control. In kind it is ADME, Microsome. Conditions: read-out: Stabilty. The gist of the method:
as §4

Data set [14] can be described thus: Metabolic stability in CD1 mouse liver microsomes assessed as parent compound remaining at 1 uM measured after 1 hr by LC-MS/MS analysis relative to control. The data set is classed as ADME, Microsome. The following applies: read-out: Stabilty. The method, boiled down: as §4
The nature of data set [15]: Metabolic stability in CD1 mouse liver microsomes assessed as parent compound remaining at 10 uM measured after 1 hr by LC-MS/MS analysis relative to control. In kind it is ADME, Microsome. Conditions: read-out: Stabilty. The gist of the method:
as §4

Data set [16] in a line: Metabolic stability in human liver microsomes assessed as parent compound remaining at 1 uM measured after 0.5 hrs by LC-MS/MS analysis relative to control. The data set is classed as ADME, Microsome. Conditions: read-out: Stabilty. The gist of the method: as §4
Data set [17] is described as follows: Metabolic stability in human liver microsomes assessed as parent compound remaining at 1 uM measured after 1 hr by LC-MS/MS analysis relative to control. The data set is classed as ADME, Microsome. Conditions: read-out: Stabilty. The gist of the method:
as §4

Consider `O=C(O)c1ccc2nc(-c3cc(Cl)cc(Cl)c3)oc2c1` [TAFAMIDIS], for which the outcome in the data set on N2a695 [1], with N2a695 [2] and in the data set with N2a695 [4] was inactive. Also, the IC50 in data set [3] is > 30 µM. For the same molecule, in the data set with N2a695 [5], the inhibition result was “inactive”. Also, the concentration at 360 h in data set [6] is 5800 nM; in [7] it was 223 ng/g. Besides, the result in [8] was Active. The Stability entry in [8] is reported as “Stable”.

For the molecule `O=C(NC1CCNCC1)c1ccc2nc(-c3cc(Cl)cc(Cl)c3)oc2c1`, the inhibition in the data set on N2a695 [9] and with N2a695 [10] was 30% in each case. In [11], the Activity result is recorded as “Toxic”. Further, the outcome in the data set on N2a695 [1] and in the data set with N2a695 [2] was Active.

For the molecule `O=C(c1ccc2nc(-c3ccc(C(F)(F)F)cc3)oc2c1)N1CCNCC1`, the inhibition in the data set on N2a695 [9] and with N2a695 [10] was 30% in each case. In addition, in data set [11], the Activity entry is recorded as “Toxic”. Besides, the result in the data set on N2a695 [1] and with N2a695 [2] was Active.

`CN(C)CCNC(=O)c1ccc2nc(-c3ccc(C(F)(F)F)cc3)oc2c1`: the inhibition in the data set on N2a695 [9] and in the data set with N2a695 [10] was 30% each time. Moreover, the result in the data set on N2a695 [1] and in the data set on N2a695 [2] was Active.

Turning to `O=C(c1ccc2nc(-c3cc(Cl)cc(Cl)c3)oc2c1)N1CCNCC1`, the inhibition in the data set with N2a695 [9] and in the data set on N2a695 [10] was 30% in each case. The Activity entry in data set [11] is given as “Non-Toxic”. Besides, the outcome (with N2a695 [1]; in the data set with N2a695 [2]; in data set [8]) was Active. Further, in the data set with N2a695 [4], the result was inactive. For the same molecule, the inhibition result in the data set with N2a695 [5] was “inactive”. Further, the concentration at 360 h in data set [6] was found to be 80 nM; in data set [7], 137 ng/g. For the same molecule, the remaining at 0.5 h, 1 µM in data set [12] is 15.1%; in data set [13], 26.7%; in data set [16], 75.4%. Moreover, the remaining at 1 h, 1 µM worked out at 2.3% in data set [14], 1.2% in [15] and 70.3% in [17].

As usually defined, the IC50 is the point on the concentration scale where inhibition reaches its midpoint. High values mean a need for much substance, low ones inhibition by little substance. As a reminder, the inhibition is the percentage by which the read-out fell short of the control.
